Measured values taken from ChEMBL document CHEMBL1123537, “Carbocyclic analogues of 5-halocytosine nucleosides” (1986).
Converted amounts (≈) assume the structure as drawn.

Assays:
[1] = tested on: MDCK; assay: (§1) Compound was tested for its potency against influenza virus (Ao) in MDCK cells; assay type: functional; settings: Canis lupus familiaris
How it was run: (§2)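 MDCK monolayers were infected at 32 CCID50 per well, in triplicate, with seven serial half-log10 compound dilutions spanning cytotoxic to noncytotoxic levels. Media were reinforced BME or MEM with 2% FBS, or MEM with trypsin (15 or 10 μg/mL). Plates were held 4–5 days at 37 °C, CPE was scored 0–4, and VR, ratio to ribavirin VR, and MIC50 were derived.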

[2] = tested on: MDCK; assay: Compound was tested for antiviral activity against influenza virus (Ao) in MDCK cells; assay type: functional, Canis lupus familiaris; how it was run: as §2
[3] = Ratio of the VR of the C-cytosine nucleoside to the VR of ribavirin; assay type: functional
How it was run: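 Influenza A (A0/PR/8/34 in MDCK; A2/Aichi/2/68 in primary rhesus monkey kidney) CPE-inhibition in monolayers with various media (reinforced BME or MEM plus serum, or trypsin-containing MEM). Triplicate wells at 32 CCID50/well, seven serial half-log10 concentrations spanning cytotoxic to noncytotoxic, 37 °C 4 or 5 days. CPE scored 0–4 microscopically; VR by modified Ehrlich method, divided by concurrent ribavirin VR.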

[4] = tested on: MDCK; assay: as §1; assay type: functional, Canis lupus familiaris; how it was run: as §2
[5] = tested on: Epidermoid carcinoma cell line; assay: Compound was tested for its antiviral activity against Herpes Simplex Virus-1(HF strain) in human epidermoid carcinoma cells (H.Ep.-2) measured as virus rating (VR).; assay type: functional
How it was run: (§3)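 […] HSV-1 strain HF in human H.Ep.-2 monolayers (MEM, 5% calf serum growth, 2% FBS maintenance), 32 CCID50/well, in triplicate wells. Seven compound concentrations in half-log10 steps were used, cytotoxic to noncytotoxic. Plates were kept at 37 °C for 4 or 5 days; microscopic CPE was scored 0 (none) to 4 (100%) and a virus rating was calculated from the scores, with ara-A as positive control.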

[6] = tested on: Vero; assay: Compound was tested for antiviral activity against Herpes Simplex Virus-2(MS strain) in vero cells (african green monkey kidney cells); assay type: functional, Chlorocebus sabaeus
[7] = tested on: Vero; assay: Compound was tested for its potency against Herpes Simplex Virus-2 (MS strain) in vero cells (african green monkey kidney cells); assay type: functional; settings: Chlorocebus sabaeus
[8] = species: Oryctolagus cuniculus; assay: Compound was tested for antiviral activity against Herpes Simplex Virus-1 (377 strain) in primary rabbit kidney cells; assay type: functional
How it was run: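 Primary rabbit kidney monolayers (MEM; 5% calf serum growth, 2% FBS maintenance) were challenged with HSV-1 E-377 (TK+), 32 CCID50/well, in triplicate. Seven half-log10 dilutions ranged from cytotoxic to noncytotoxic, with cytotoxicity and uninfected controls. After 4–5 days at 37 °C, CPE was scored 0–4 and converted to VR; ara-A ratio and 50% CPE-inhibitory concentration (MIC50) were also determined.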

[9] = tested on: Vero; assay: C(compound) was tested for antiviral activity against Herpes Simplex Virus-2(MS strain) in vero cells (african green monkey kidney cells); assay type: functional, Chlorocebus sabaeus
[10] = tested on: Epidermoid carcinoma cell line; assay: Compound was tested for its potency against Herpes Simplex Virus-1(HF strain) in human epidermoid carcinoma cells; assay type: functional; how it was run: as §3

SMILES | VR [2] | Ratio [3] | VR [5] | VR [6] | MIC50 [7] [µg/mL] | also measured
Nc1nc(=O)n(C2CC(CO)C(O)C2O)cc1Br (centres undefined) | 1.5 | 0.36 | – | – | – | MIC50 [1]: 150 µg/mL (≈ 469 µM)
Nc1nc(=O)n(C2CC(CO)CC2O)cc1I (centres undefined) | 0 | – | – | – | – | VR [4]: 0.5
Nc1ccn(C2CC(CO)CC2O)c(=O)n1 (centres undefined) | 0.1 | – | 0 | – | – | –
Nc1nc(=O)n(C2CC(O)C(CO)C2)cc1Br (centres undefined) | – | – | 0 | 2.6 | 62 (≈ 204 µM) | –
Nc1nc(=O)n([C@@H]2C[C@H](CO)[C@@H](O)[C@@H]2O)cc1I | – | – | 0 | 2.2 | 197 (≈ 537 µM) | –
Nc1nc(=O)n(C2CC(CO)C(O)C2O)cc1Cl (centres undefined) | 0.4 | 0.1 | – | – | – | –
Nc1ccn(C2CC(O)C(CO)C2)c(=O)n1 (centres undefined) | 0 | – | 0 | – | 44 (≈ 195 µM) | MIC50 [8]: < 26 µg/mL; VR [8]: 2.6; VR [9]: 1.9
Nc1nc(=O)n(C2CC(O)C(CO)C2)cc1I (centres undefined) | – | – | 0 | 1 | 340 (≈ 968 µM) | –
Nc1nc(=O)n([C@@H]2C[C@H](CO)[C@@H](O)[C@H]2O)cc1I | 0.2 | – | – | 0 | – | –
Nc1ccn([C@@H]2C[C@H](CO)[C@@H](O)[C@H]2O)c(=O)n1 | 3.5 | 0.73 | 0.8 | 3.2 | 2.4 (≈ 9.95 µM) | MIC50 [10]: 71 µg/mL (≈ 294 µM); MIC50 [1]: 2.6 µg/mL (≈ 10.8 µM)
Nc1nc(=O)n(C2CC(O)C(CO)C2)cc1Cl (centres undefined) | – | – | – | 0.7 | 270 (≈ 1040 µM) | –
Nc1ccn([C@@H]2C[C@H](CO)[C@@H](O)[C@@H]2O)c(=O)n1 | 0.8 | 0.2 | 0.6 | 2.4 | 13 (≈ 53.9 µM) | MIC50 [10]: 95 µg/mL (≈ 394 µM); MIC50 [1]: 312 µg/mL (≈ 1290 µM); MIC50 [8]: 30 µg/mL (≈ 124 µM); VR [8]: 1.8
